Experimental data published in ChEMBL document CHEMBL1127839, “In vitro photoinduced cytotoxicity and DNA binding properties of psoralen and coumarin conjugates of netropsin analogues: DNA sequence-directed alkylation and cross-link formation” (J Med Chem, 1994).

How the values were obtained:
[1] = Dose to produce photoinduced DNA cross-link formation on isolated DNA
Nucleic Acid [2] = experiment: Apparent binding constant was determined by ethidium displacement assay in calf thymus; type: nucleic-acid assay; conditions: Bos taurus
[3] = test system: Panel leukemia (Carcinoma cell lines); experiment: In vitro photocytotoxicity is evaluated against human chronic myeloid leukemia cells grown in culture irradiated at 366 nM; type: functional, cell-based; conditions: light or radiation study
Method in brief: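 K562 cells in RPMI 1640 with 10% FCS and 2 mM glutamine were exposed to drug at 0.01-100 μM final for 1 h at 37 °C in the dark. They were washed, then irradiated in PBS for 2 min at 366 nm (420 μW/cm², 5 cm, no filters). Cells were plated at 8 wells per sample and grown 4-5 days in the dark. Readout was MTT at 550 nm; IC50 was taken from the dose-response curve.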

[4] = test system: Panel leukemia (Carcinoma cell lines); experiment: In vitro photocytotoxicity is evaluated against human chronic myeloid leukemia cells grown in culture under the dark conditions; type: functional, cell-based
Method in brief: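 Human chronic myeloid leukemia K562 cells were given a 1 h drug exposure (0.01-100 μM final, from DMSO stocks) at 37 °C in the dark, then washed, with no UV irradiation. Cells were cultured 4-5 days in the dark in 96-well plates, 8 wells per sample. MTT was added for 5 h and formazan dissolved in DMSO was read at 550 nm. IC50 was taken from the dose-response curve.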

Nucleic Acid [5] = experiment: Apparent binding constant was determined by ethidium displacement assay in pol (dA-dT); type: nucleic-acid assay
Nucleic Acid [6] = experiment: Apparent binding constant was determined by ethidium displacement assay in coliphage T4 DNA; type: nucleic-acid assay
Nucleic Acid [7] = experiment: Apparent binding constant was determined by ethidium displacement assay in poly (dG-dC); type: nucleic-acid assay
[8] = Dose to produce […] on isolated DNA; no DNA cross-links

| SMILES | XL50 [1] [µM] | Binding constant (Nucleic Acid [2]) [M⁻¹] | IC50 [3] [µM] | IC50 [4] [µM] | Binding constant (Nucleic Acid [5]) [M⁻¹] | Binding constant (Nucleic Acid [6]) [M⁻¹] | Binding constant (Nucleic Acid [7]) [M⁻¹] | XL50 [8] |
| --- | --- | --- | --- | --- | --- | --- | --- | --- |
| COc1c2occc2cc2ccc(=O)oc12 [METHOXSALEN] | 18 | 48000 | 100 | > 100 | 17000 | 14000 | 25000 | – |
| CN(C)CCNC(=O)c1cc(NC(=O)c2cc(NC(=O)CCCCOc3c4occc4cc4ccc(=O)oc34)cn2C)cn1C | 0.005 | 550000 | 0.3 | > 100 | 290000 | 660000 | 90000 | – |
| CN(C)CCNC(=O)c1nc(NC(=O)c2nc(NC(=O)CCCCOc3ccc4ccc(=O)oc4c3)cn2C)cn1C | – | 100000 | 40 | > 100 | 110000 | 100000 | 140000 | No DNA crosslinks |
| CN(C)CCNC(=O)c1nc(NC(=O)c2nc(NC(=O)CCCCOc3c4occc4cc4ccc(=O)oc34)cn2C)cn1C | 1.6 | 40000 | 4.5 | 55 | 90000 | 270000 | 210000 | – |
| Cn1cc(NC(=O)c2cc(NC(=O)c3cc(NC=O)cn3C)cn2C)cc1C(=O)NCCC(=N)N | – | 770000 | – | – | 3.48e+07 | 650000 | 200000 | – |
| CN(C)CCNC(=O)c1cc(NC(=O)c2cc(NC(=O)CCCCOc3ccc4ccc(=O)oc4c3)cn2C)cn1C | – | 170000 | 75 | > 100 | 3.5e+06 | 120000 | 110000 | No DNA crosslinks |
